Experiment [1] deals with T1, M-phase inducer phosphatase 2 (Homo sapiens, UniProt P30305).
T1 sequence (P30305 whole entry): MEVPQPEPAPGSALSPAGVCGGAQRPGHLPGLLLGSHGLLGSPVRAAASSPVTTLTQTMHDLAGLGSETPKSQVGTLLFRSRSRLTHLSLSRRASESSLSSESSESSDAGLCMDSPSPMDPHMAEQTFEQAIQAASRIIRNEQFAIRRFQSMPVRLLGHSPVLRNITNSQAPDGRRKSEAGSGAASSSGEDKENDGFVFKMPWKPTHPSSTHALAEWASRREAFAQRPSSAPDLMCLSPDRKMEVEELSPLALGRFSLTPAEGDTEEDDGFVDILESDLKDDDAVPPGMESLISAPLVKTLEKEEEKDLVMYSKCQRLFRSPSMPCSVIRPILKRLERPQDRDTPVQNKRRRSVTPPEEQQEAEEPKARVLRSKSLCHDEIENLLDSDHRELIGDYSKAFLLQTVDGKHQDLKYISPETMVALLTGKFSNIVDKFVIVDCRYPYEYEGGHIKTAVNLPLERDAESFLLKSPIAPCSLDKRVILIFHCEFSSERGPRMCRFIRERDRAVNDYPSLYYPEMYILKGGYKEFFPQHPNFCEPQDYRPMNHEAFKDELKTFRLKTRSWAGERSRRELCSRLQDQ
Nature of the experiment: Inhibition of human recombinant CDC25B. In outline: (§1)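 IC50 values were obtained by regression analysis and reported as mean ± SD of three replicate determinations.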

Experiment [2] concerns the target Receptor-type tyrosine-protein phosphatase alpha (Homo sapiens) (UniProt P18433). Nature of the experiment: Inhibition of human recombinant PTPalpha at 20 ug/mL.
For experiment [3], the target named is T2, Tyrosine-protein phosphatase non-receptor type 6 (Homo sapiens, UniProt P29350). The experiment can be described thus: Inhibition of human recombinant SHP1 in Tris buffer of pH 8 at 20 ug/mL.
Experiment [4] is described as follows: Selectivity ratio of IC50 for TCPTP to IC50 for PTP1B.
The target in experiment [5] is Receptor-type tyrosine-protein phosphatase F (Homo sapiens) (UniProt P10586). Nature of the experiment: Inhibition of human recombinant LAR at 20 ug/mL.
Experiment [6] addresses T3, Tyrosine-protein phosphatase non-receptor type 1 (Homo sapiens, UniProt P18031).
T3 sequence (P18031 whole entry): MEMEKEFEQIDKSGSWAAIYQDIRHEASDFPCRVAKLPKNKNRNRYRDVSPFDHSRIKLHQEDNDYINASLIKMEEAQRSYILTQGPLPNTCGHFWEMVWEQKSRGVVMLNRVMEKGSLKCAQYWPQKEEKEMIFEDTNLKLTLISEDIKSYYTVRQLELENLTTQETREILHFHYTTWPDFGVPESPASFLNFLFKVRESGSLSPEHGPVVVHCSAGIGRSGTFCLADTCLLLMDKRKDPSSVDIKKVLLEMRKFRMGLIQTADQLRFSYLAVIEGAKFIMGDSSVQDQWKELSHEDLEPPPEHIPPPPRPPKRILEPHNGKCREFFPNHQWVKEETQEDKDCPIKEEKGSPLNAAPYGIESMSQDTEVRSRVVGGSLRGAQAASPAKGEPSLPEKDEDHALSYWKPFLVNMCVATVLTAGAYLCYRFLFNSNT
Nature of the experiment: Inhibition of PTP1B using p-nitrophenyl phosphate as substrate. In outline: as §1

Experiment [7] deals with T4, Tyrosine-protein phosphatase non-receptor type 2 (Homo sapiens, UniProt P17706).
T4 sequence (P17706 whole entry): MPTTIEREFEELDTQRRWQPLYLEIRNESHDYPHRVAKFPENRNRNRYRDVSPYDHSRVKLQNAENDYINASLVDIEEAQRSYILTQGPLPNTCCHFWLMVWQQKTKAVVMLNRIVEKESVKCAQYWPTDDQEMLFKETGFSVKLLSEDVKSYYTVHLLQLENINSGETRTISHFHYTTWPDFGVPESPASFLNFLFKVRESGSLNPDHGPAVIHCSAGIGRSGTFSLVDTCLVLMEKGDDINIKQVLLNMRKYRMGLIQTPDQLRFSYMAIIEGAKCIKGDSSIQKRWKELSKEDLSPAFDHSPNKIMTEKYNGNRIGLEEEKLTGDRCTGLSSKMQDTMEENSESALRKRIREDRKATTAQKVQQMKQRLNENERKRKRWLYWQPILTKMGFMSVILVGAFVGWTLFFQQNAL
Nature of the experiment: Inhibition of TCPTP. In outline: as §1

Experiment [8] concerns the target T5, Tyrosine-protein phosphatase non-receptor type 1 (Homo sapiens) (UniProt P18031).
T5 sequence (whole entry): T3 sequence (P18031 whole entry)
To be noted: 2.5 to 10 uM.

For experiment [9], the target named is T2, Tyrosine-protein phosphatase non-receptor type 6. Nature of the experiment: Inhibition of human recombinant SHP1 in Tris buffer at pH 8 using OMPF as substrate. In outline:
as §1

Experiment [10] addresses T5, Tyrosine-protein phosphatase non-receptor type 1 (Homo sapiens). To be noted: 2.5 to 10 uM. This is another data set of the same source.

Active and inactive are the calls of the source. The rule behind the calls is not given here.

T2 sequence (P29350 whole entry): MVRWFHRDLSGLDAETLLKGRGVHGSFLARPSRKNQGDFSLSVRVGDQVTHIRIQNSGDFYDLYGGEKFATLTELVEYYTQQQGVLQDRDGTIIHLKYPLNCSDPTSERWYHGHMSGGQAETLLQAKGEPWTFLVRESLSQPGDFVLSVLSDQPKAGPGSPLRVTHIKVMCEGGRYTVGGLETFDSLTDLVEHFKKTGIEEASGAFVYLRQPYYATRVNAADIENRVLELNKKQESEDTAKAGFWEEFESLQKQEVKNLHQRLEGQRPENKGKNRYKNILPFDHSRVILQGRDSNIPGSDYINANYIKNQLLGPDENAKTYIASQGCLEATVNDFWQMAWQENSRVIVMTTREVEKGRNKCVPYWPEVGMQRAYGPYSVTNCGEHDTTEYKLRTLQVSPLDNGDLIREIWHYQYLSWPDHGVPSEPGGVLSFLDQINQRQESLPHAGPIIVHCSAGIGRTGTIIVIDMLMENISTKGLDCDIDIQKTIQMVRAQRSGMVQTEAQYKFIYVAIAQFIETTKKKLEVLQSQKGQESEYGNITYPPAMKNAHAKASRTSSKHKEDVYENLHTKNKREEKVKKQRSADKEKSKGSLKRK
Sequence of Receptor-type tyrosine-protein phosphatase F (Homo sapiens) (P10586 whole entry): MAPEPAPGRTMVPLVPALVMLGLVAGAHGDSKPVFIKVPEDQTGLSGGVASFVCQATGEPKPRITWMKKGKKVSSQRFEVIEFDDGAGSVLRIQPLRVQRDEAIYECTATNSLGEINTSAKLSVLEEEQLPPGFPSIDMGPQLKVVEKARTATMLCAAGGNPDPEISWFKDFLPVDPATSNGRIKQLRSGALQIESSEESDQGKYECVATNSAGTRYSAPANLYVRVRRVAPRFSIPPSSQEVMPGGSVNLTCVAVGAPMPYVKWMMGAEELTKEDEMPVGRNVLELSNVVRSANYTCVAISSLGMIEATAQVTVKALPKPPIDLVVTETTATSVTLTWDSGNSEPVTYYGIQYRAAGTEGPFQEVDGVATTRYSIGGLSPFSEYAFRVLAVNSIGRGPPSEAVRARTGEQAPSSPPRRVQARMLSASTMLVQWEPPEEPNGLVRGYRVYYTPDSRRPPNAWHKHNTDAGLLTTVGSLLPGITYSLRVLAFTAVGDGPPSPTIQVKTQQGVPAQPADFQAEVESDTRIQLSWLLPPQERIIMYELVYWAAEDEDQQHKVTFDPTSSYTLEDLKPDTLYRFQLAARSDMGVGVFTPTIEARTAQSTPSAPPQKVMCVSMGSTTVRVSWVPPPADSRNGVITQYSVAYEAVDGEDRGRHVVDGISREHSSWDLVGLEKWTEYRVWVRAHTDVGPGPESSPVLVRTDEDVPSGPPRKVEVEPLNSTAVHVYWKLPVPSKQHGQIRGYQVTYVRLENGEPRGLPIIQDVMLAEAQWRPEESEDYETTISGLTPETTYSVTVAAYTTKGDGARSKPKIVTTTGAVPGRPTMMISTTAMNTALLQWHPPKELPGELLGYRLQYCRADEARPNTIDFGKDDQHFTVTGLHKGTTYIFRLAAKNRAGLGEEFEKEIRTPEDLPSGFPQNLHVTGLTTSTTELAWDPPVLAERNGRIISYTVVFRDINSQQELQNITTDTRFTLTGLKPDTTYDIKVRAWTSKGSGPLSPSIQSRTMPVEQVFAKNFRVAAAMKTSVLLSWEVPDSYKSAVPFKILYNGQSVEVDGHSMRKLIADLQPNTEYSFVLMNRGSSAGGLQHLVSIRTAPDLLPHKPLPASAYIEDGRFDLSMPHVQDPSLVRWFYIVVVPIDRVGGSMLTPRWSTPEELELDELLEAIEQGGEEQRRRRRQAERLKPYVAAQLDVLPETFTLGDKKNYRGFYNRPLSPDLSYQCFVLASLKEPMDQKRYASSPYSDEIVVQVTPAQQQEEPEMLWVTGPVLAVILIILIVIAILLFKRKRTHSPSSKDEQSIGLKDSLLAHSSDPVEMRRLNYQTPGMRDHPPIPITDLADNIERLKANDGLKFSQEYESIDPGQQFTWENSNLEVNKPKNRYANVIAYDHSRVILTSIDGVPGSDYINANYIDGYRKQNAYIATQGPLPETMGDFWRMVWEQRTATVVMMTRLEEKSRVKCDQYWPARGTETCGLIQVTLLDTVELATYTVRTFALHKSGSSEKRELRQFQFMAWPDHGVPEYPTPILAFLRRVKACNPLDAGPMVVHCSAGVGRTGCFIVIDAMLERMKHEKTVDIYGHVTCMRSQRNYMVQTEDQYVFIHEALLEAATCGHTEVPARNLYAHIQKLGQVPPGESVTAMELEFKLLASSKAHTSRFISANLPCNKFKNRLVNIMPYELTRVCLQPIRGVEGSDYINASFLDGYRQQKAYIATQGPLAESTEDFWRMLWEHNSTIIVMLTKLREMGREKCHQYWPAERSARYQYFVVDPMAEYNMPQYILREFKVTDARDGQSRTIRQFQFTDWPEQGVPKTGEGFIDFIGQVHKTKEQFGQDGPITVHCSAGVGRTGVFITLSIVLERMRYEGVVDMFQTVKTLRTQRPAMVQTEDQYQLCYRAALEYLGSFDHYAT
Sequence of Receptor-type tyrosine-protein phosphatase alpha (Homo sapiens) (P18433 20-802 limits assumed): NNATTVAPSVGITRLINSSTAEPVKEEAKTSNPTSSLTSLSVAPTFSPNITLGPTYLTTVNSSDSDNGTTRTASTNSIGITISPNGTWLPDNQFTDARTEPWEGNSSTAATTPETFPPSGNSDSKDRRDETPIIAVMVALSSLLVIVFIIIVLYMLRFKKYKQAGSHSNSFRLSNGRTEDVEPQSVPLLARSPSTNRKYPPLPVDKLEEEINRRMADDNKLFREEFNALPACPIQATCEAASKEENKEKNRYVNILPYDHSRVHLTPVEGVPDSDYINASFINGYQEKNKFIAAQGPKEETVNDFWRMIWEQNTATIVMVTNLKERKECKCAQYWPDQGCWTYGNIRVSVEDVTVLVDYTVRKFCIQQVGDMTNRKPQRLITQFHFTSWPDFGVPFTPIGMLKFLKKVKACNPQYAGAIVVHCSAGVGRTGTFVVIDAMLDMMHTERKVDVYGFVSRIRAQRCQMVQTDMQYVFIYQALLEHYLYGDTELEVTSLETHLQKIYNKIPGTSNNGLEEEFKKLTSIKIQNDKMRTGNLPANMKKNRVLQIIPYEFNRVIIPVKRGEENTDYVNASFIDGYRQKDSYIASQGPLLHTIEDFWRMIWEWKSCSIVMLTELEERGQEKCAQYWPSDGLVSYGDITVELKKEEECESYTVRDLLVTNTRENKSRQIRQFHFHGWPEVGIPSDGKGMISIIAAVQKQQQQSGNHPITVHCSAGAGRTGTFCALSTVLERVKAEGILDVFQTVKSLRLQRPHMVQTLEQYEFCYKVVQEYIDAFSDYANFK

As a reminder, the IC50 is the concentration at which inhibition is half-maximal. Take `O=C(NC(Cc1ccc2cc(OCc3ccccc3F)ccc2c1)C(=O)O)c1ccccc1` (racemic): the IC50 in experiment [1] turned out to be 19.4 µM; in experiment [6], 6.55 µM; in experiment [7], 9.43 µM. Further, the inhibition entry in experiment [2], in experiment [3] and in experiment [5] was “inactive” throughout. For the same compound, in experiment [4], the Ratio IC50 turned out to be 1.
For the compound `COc1ccc(/C=C/C(=O)NC(Cc2ccc3cc(OCc4ccccc4F)ccc3c2)C(=O)O)cc1` (racemic), the IC50 in experiment [1] is 14 µM; in experiment [6], 5.9 µM; in experiment [7], 9.21 µM. Also, the inhibition entry in experiment [2], in experiment [3] and in experiment [5] was “inactive” in each case. In addition, the Ratio IC50 in experiment [4] was 1.
As to `O=C(/C=C/c1ccccc1Cl)NC(Cc1ccc2cc(OCc3ccccc3F)ccc2c1)C(=O)O` (racemic), the inhibition result in [8] is “tde”. For the same compound, the concentration for half-maximal inhibition (IC50) was found to be 3.08 µM in experiment [1], 2.43 µM in [9], 1.25 µM in [6] and 3.84 µM in [7]. The inhibition result in [2] and in experiment [5] was “inactive” each time. Besides, the Ratio IC50 in experiment [4] stood at 3. The inhibition result in [10] is “Active”.

Source of the values: ChEMBL document CHEMBL1821688, “Synthesis and biological evaluation of (±)-3-(2-(2-fluorobenzyloxy) naphthalen-6-yl)-2-aminopropanoic acid derivatives as novel PTP1B inhibitors” (Eur J Med Chem, 2011).
